An excerpt weighted towards active compounds, which were near 1.9% of everything screened.
Rin1 Abl inh: blocks binding of human Rin1 to Abl; hit rate 0.4% among 360,000; TR-FRET Rin1/Abl binding, biochemical; inhibition, % at 7.35 µM; in the data active = inhibition above about 5%, passing the limit was not always enough
MBD2 inh: MBD2-methylated oligo binding inhibition. TR-FRET, MBD2 binding to methylated oligonucleotide. inhibition, % at 4.4 µM. AID 686964. Q9UBB5. hit rate 0.31% among 370,000; in the data active = inhibition above about 13%
UHRF1 binding: blocks human UHRF1 binding to methylated DNA. Q96T88. UHRF1 binding to methylated oligo, TR-FRET. inhibition, % at 4.4 µM. hit rate 0.75% among 370,000. AID 687016; in the data active = inhibition above about 21%;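 also: UHRF1 SRA domain binding a hemimethylated CpG hairpin DNA probe; 0% = median of test compound wells and 100% = reference inhibitor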
TDP2 absorb: blocks human TDP2 phosphodiesterase activity; inhibition, % at 12.8 µM; recombinant TDP2, T5PNP hydrolysis, p-nitrophenol absorbance 415 nm; hit rate 0.34% among 370,000; AID 720702;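 active = inhibition above the mean of all tested compounds plus 3 SD, set per campaign, cut at about 25% in these data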;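 also: 0% = DMSO with enzyme and 100% = buffer with substrate but no TDP2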
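Incubation: 2 h at 37 °C; Test system: recombinant human TDP2; Quantity: enzyme 120 nM; Read-out basis: percent inhibition; Medium: 50 mM Tris-HCl pH 7.5 with Mg2+, KCl, DTT, BSA; Repeats: single replicate; Compound: 12.8 µM single point, 1% DMSO; Signal: epi absorbance; Reagent: 5 mM T5PNP chromogenic substrate; Benchmarks: no-enzyme high, DMSO-plus-enzyme low.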
LEDGF integ inh: blocks HIV-1 LEDGF/p75-dependent DNA integration. hit rate 0.64% among 370,000. inhibition, % at 3.7 µM. AID 743269. TR-FRET IN-LEDGF/p75 DNA integration, Eu/Cy5;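 active = inhibition above the screen-wide mean plus 3 SD, cut at about 13% in these data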;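 also: signal is the Cy5 over europium emission ratio at 671 and 618 nm; 0% = plate median of compound wells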
IN multimer act: HIV-1 integrase multimerization activation, counter-screen; shares compounds with LEDGF integ inh; TR-FRET HIV-1 integrase multimerization, biochemical; activation, % at 7.7 µM; hit rate 17% among 2,000; AID 1053131; in the data active = activation above about 8.9%
TR-FRET interf: counter-screen for LEDGF/p75 integration inhibitors: TR-FRET optical interference | TR-FRET optical interference counterscreen, HIV-1 IN multimerization | 2,000 tested, under 10 active | inhibition, % at 7.7 µM | shares compounds with LEDGF integ inh | AID 1053135;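 active = inhibition above the mean over all tested compounds plus 3 SD, which no compound reached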;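 also: 0% = integrase with antibodies and DMSO and 100% = antibodies without integrase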
LEDGF integ conf: confirmation of HIV-1 LEDGF/p75-dependent integration inhibitors. shares compounds with LEDGF integ inh. TR-FRET LEDGF/p75-dependent HIV-1 integration, biochemical. inhibition, % at 3.7 µM. hit rate 36% among 2,000. AID 1053136; in the data active = inhibition above about 14%
* marks the source's active call; other numbers are inactive results; x = no result shown.

SMILES | Rin1 Abl inh | MBD2 inh | UHRF1 binding | TDP2 absorb | LEDGF integ inh | IN multimer act | TR-FRET interf | LEDGF integ conf
CC(=O)Nc1ccc(S(=O)(=O)/N=C2/NC(=O)/C(=C\c3ccco3)S2)cc1 | 9 | 4 | 31* | 13 | 23* | 6 | -20 | 6
COC(=O)c1sc2nc3c(cc2c1N)CCCC3 | 0 | -8 | -3 | 3 | 2 | x | x | x
CCC(=O)Nc1cccc(NC(=O)c2ccccc2Cl)c1 | 2 | -1 | 1 | 6 | 56* | 1 | -4 | 1
COc1cccc(NC(=O)c2cc(OC)c(OC)c(OC)c2Br)c1 | 2 | 4 | -1 | 11 | 14* | 1 | -4 | 2
O=C(NC1CCCCN(Cc2ccc(Cl)cc2)C1=O)c1cccc([N+](=O)[O-])c1 (configuration not stated) | x | -3 | 1 | 4 | -2 | x | x | x
Clc1cccc(-c2ccc(C=Nc3ccc(N4CCOCC4)cc3)o2)c1 | -14 | -1 | -2 | 13 | 24* | 8 | -40 | 9
COc1ccc(C(=O)OCC(=O)NC2CCCCCCC2)cc1OC | 7 | 1 | 2 | 0 | 27* | 1 | -5 | 2
O=C(Cn1c(=O)sc2ccccc21)NCc1ccccn1 | 2 | 4 | 2 | 3 | 19* | 0 | 1 | 1
Brc1ccc2nc(-c3ccc(CN4CCC(c5nc6ccccc6[nH]5)CC4)cc3)c(-c3ccccc3)nc2c1 | x | 4 | 0 | 0 | 1 | x | x | x
Cc1nc2ccc(S(=O)(=O)NCC(=O)N(C)Cc3ccccc3F)cc2s1 | x | 4 | -1 | 1 | -1 | x | x | x
CCN(CC)c1ccc(N=C2C=CC(=O)C=C2NC(C)=O)cc1 | 5 | 0 | 17 | -3 | 73* | 36* | -184 | 35*
COc1ccc(Cl)cc1C(=O)Nc1ccccc1N1CCCCC1 | -3 | -6 | -3 | -8 | 3 | x | x | x
O=C(/C=C/c1ccco1)Nc1ccccc1C(=O)Nc1cccc(C(=O)O)c1 | -1 | 5 | 20 | -9 | 25* | 4 | -21 | 19*
C[C@@H]1Cc2cc(O)c(O)c(O)c2C(=O)O1 | x | -2 | -2 | 5 | -4 | x | x | x
CCOc1cc(C(C(=O)NCC2CCCO2)N(C(=O)Cn2nnc3ccccc32)c2ccc(NC(C)=O)cc2)ccc1O (configuration not stated) | 0 | 6 | 5 | -15 | -4 | x | x | x
O=C(NCC(c1cccs1)N1CCOCC1)c1ccccc1NS(=O)(=O)c1ccc(Cl)c([N+](=O)[O-])c1 (configuration not stated) | 1 | -6 | -1 | 3 | 35* | 0 | -1 | -1
CCN(CC)C(=O)CSc1nc2ccccc2c(=O)n1-c1cccc(OC)c1 | -4 | 3 | 4 | -16 | 2 | x | x | x
COc1ccc(C(=O)NC(=S)N(Cc2ccccc2)Cc2ccccc2)cc1 | -2 | -2 | -4 | 8 | 15* | 1 | -5 | 9
Cc1cc(NC(=O)c2ccc3c(c2)C(=O)N(C2CCCCC2)C3=O)no1 | 3 | -4 | -3 | 7 | 3 | x | x | x
O=C(CSc1nnc(-c2cnccn2)n1-c1ccccc1)Nc1ccc2cn[nH]c2c1 | x | 4 | -1 | 3 | -1 | x | x | x
CCC(Sc1nc2ccccc2[nH]1)C(=O)Nc1cc(C)on1 (configuration not stated) | -2 | -1 | 2 | -3 | 29* | 0 | 0 | 3
O=S(=O)(c1ccc2c(c1)N(Cc1ccc(Cl)cc1)C1CCCN21)N1CCOCC1 (configuration not stated) | 1 | -3 | 8 | -19 | 23* | -2 | 6 | -2
COC(=O)C1CN(Cc2cn(Cc3ccc(F)cc3)nn2)CCS(=O)(=O)N1Cc1ccc(C)cc1 (configuration not stated) | x | -2 | 0 | -4 | -3 | x | x | x
O=C(/C=C/c1ccco1)Nc1cc(Cl)ccc1C(=O)O | -4 | 1 | 9 | 3 | 8 | x | x | x
